BB579 growth dn: growth inhibitors of yeast BB579 in restrictive medium, primary screen, yeast lifespan-shortening project, S. cerevisiae. OD615, 48 h. inhibition, % at 10 µM. 140,000 tested, 0.51% active;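 active = inhibition above a set limit, 3 SD over the mean compound inhibition, cut at about 44% in these data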
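Detection: OD615 turbidity measurement; Material: Saccharomyces cerevisiae DeaD strain BB579, replicative lifespan model yeast; Timing: 48 h exposure, 30 °C; Doses: single 10 µM dose; Medium: CSMM-D restrictive synthetic medium containing dextrose (glucose); Controls: amphotericin B at 10 µg/mL as positive control.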
SDO1 yeast rescue: growth rescue of sdo1-depleted yeast, primary screen, S. cerevisiae, bone marrow failure model | z-score at 10 µM | S. cerevisiae sdo1-depleted JHY4D growth rescue, OD600 30 h; active compounds read high; pdr5 snq2 efflux-pump mutant strain | 140,000 tested, 0.21% active | AID 817, 2007;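 active = z-score above 3 at both the 24 hr and the 30 hr optical density reads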;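 note: z-score against mean and SD of all compound wells on the same plate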
Yeast life ext: compounds extending yeast replicative lifespan, primary screen, S. cerevisiae, OD615. inhibition of the nicotinamide effect, % at 10 µM. S. cerevisiae growth with nicotinamide; deaD strain in restrictive glucose medium. 130,000 tested, 0.68% active;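 active = inhibition above a set limit, placed 3 SD over the median of all compounds, cut at about 26% in these data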;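 note: 0% = nicotinamide-treated wells and 100% = cells grown without nicotinamide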
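Assay system: DeaD-strain S. cerevisiae. Medium: CSMM-D glucose medium, restrictive. Reagent: nicotinamide, 1.5 mM, co-present with compound. Compound: 10 µM single point, 0.25% DMSO. Schedule: culture preincubation 4 h, compound exposure 48 h, both 30 °C. Detection: absorbance at 615 nm.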
sEH inhibitor: soluble epoxide hydrolase inhibitors, primary screen, biochemical, human sEH; Bifunctional epoxide hydrolase 2 (Homo sapiens), P34913; recombinant human sEH enzymatic activity assay; inhibition, % at 2 µM; 91,000 tested, 0.34% active; in the data active = inhibition above about 80%
Target sequence (P34913 whole entry, looked up): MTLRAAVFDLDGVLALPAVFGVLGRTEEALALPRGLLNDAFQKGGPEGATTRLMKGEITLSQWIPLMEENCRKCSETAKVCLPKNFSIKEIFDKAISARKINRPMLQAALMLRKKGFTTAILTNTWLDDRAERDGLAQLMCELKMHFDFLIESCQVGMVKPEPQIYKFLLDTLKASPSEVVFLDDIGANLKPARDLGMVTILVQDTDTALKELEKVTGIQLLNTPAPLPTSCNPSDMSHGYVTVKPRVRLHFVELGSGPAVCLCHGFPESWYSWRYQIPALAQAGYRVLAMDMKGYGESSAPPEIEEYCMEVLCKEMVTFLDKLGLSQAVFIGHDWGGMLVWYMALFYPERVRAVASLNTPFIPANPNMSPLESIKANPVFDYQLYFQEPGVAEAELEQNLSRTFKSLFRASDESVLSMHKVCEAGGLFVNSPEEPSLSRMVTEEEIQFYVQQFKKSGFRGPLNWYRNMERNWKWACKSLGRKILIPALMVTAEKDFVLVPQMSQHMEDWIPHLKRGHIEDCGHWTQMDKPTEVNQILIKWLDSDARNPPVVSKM
Measles CPE: compounds protecting cells from measles virus cytopathic effect, primary screen, measles RdRp inhibitor project, single point, MLSMR library, absorbance; Measles virus-infected cells, CPE protection; protection (pct of control), % at 4 µM; 140,000 tested, 1.5% active; in the data active = protection mostly above about 24%, no sharp cut-off; inactive = mostly below about 26%
sEH act: soluble epoxide hydrolase activators, primary screen, biochemical, human sEH | 91,000 tested, 0.04% active | Bifunctional epoxide hydrolase 2 (Homo sapiens), P34913 | AID 717, 2007 | activation, % at 2 µM | purified human sEH enzymatic activity, activator screen; in the data active = activation above about 37%
* hit, by the source's call; [ ] = remark or other dose. This is a sample that favours compounds with a hit; in the whole collection about 3% have one here.

COc1ccc(S(=O)(=O)n2nc(C)cc2C)c(C)c1C was read as BB579 growth dn -22, SDO1 yeast rescue -0.75, Yeast life ext -6, sEH inhibitor 6, Measles CPE 8 and sEH act -4.
Screening COC(=O)[C@@H]1C2CCC(C(=O)Nc3ccccc3)(CC2)[C@@H]1C(=O)OC returned BB579 growth dn -21, SDO1 yeast rescue 0.28, Yeast life ext -12, sEH inhibitor -5, Measles CPE 48* and sEH act 2.
For COc1ccc(OCC(=O)NNC(=O)c2cccc(S(=O)(=O)N(C)C)c2)cc1 the results were BB579 growth dn -26, SDO1 yeast rescue 0.69, Yeast life ext 31* and Measles CPE 13.
`CCOC(=O)C1=C(CC)OC(N)=C(C#N)C1c1cc(OC)ccc1OC` (stereo not drawn) gave BB579 growth dn -16, SDO1 yeast rescue 0.14, Yeast life ext -1 and Measles CPE 16.
Screening O=C1C2C3C=CC(C3)C2C(=O)N1Cc1ccc(CN2C(=O)C3C4C=CC(C4)C3C2=O)cc1 (stereo not drawn) returned BB579 growth dn -16, SDO1 yeast rescue 0.59, Yeast life ext -7, sEH inhibitor -4, Measles CPE 38* and sEH act 2.
Screening C=CCn1c(SCC(=O)Nc2cccnc2Cl)nnc1-c1ccccc1F returned BB579 growth dn -43, SDO1 yeast rescue -0.49, Yeast life ext 8 and Measles CPE 0.
`O=C(Cn1cnc2c(nnn2-c2ccccc2)c1=O)N1CCCc2ccccc21` gave BB579 growth dn -27, SDO1 yeast rescue 0.34, Yeast life ext -4 and Measles CPE 53*.
CCCn1c(SCC(=O)N2c3ccccc3Sc3ccccc32)nc2ccccc21 was read as BB579 growth dn -39, SDO1 yeast rescue 0.16, Yeast life ext -2 and Measles CPE 33*.
Screening Cc1ccc(C)c2c3c([nH]c12)-c1nonc1CC3 returned BB579 growth dn -13, SDO1 yeast rescue -0.27, Yeast life ext -24, sEH inhibitor -2, Measles CPE 74* and sEH act 4.
CC(=O)N1c2ccccc2N(Cc2ccc(C)cc2C)C(=O)C1(C)C was read as BB579 growth dn -6, SDO1 yeast rescue -0.65, Yeast life ext -9, sEH inhibitor 3, Measles CPE 8 and sEH act 1.
Screening C=CCn1c(SCc2nc3sc4c(c3c(=O)[nH]2)CCCC4)nc2ccccc2c1=O returned BB579 growth dn -34, SDO1 yeast rescue 0.88, Yeast life ext 3 and Measles CPE 26.
For COc1cc(NC(=S)NC2CC2)c(OC)cc1Cl the results were BB579 growth dn -36, SDO1 yeast rescue 0.14, Yeast life ext -1 and Measles CPE 10.
`CC1=CN2C(=N)/C(=C/c3ccc([N+](=O)[O-])o3)C(=O)N=C2S1` gave BB579 growth dn 20, SDO1 yeast rescue -1.5, Yeast life ext 33* and Measles CPE 0.
Cc1ccc2cc(CN(Cc3cccs3)Cc3nnnn3CC3CCCO3)c(=O)[nH]c2c1 (stereo not drawn) was read as BB579 growth dn -32, SDO1 yeast rescue 0.1, Yeast life ext 2, sEH inhibitor 4, Measles CPE 31* and sEH act -6.
`COc1ccc(Cl)cc1CSc1n[nH]c(C)n1` gave BB579 growth dn -19, SDO1 yeast rescue -1.1, Yeast life ext -11, sEH inhibitor 8, Measles CPE 27* and sEH act -8.
`COc1ccc(OC)c(C2C3=C(CC(C)(C)CC3=O)Nc3nnnn32)c1` (stereo not drawn) gave BB579 growth dn -18, SDO1 yeast rescue 0.54, Yeast life ext 2 and Measles CPE 31*.
For CCCN(CCC)C1=CC(=[N+]2CCCC2)CC(C)(C)C1 the results were BB579 growth dn -21, SDO1 yeast rescue 1.4, Yeast life ext 7 and Measles CPE 2.
CCOC(=O)C1CCN(C(c2cccnc2)c2c(NC(=O)c3ccco3)sc(C)c2C)CC1 (stereo not drawn) was read as BB579 growth dn -30, SDO1 yeast rescue -1.3, Yeast life ext 23, sEH inhibitor 17, Measles CPE 67* and sEH act -14.
COc1ccc(-c2nc(NC(=O)CSc3nnc4ccccn34)ns2)cc1 was read as BB579 growth dn -1, SDO1 yeast rescue 0.23, Yeast life ext -14, sEH inhibitor 2, Measles CPE 2 and sEH act 1.
Cc1ccc(N(CC(=O)Nc2ccccc2-c2ccccc2)S(=O)(=O)c2ccccc2)c(C)c1 was read as BB579 growth dn -60, SDO1 yeast rescue 0.09, Yeast life ext 13 and Measles CPE 7.
For O=C1COc2ccc(C(=O)c3ccccc3C(=O)NCc3ccccc3)cc2N1 the results were BB579 growth dn -69, SDO1 yeast rescue 1.6, Yeast life ext -1, sEH inhibitor 6, Measles CPE 22* and sEH act -6.
Screening COc1ccc(-c2cc(C(=O)NCCc3ccccc3)no2)cc1OC returned BB579 growth dn -48, SDO1 yeast rescue -1.3, Yeast life ext -11, sEH inhibitor 0, Measles CPE 4 and sEH act -2.
For CCN(CC)Cc1c(O)c(Cl)cc2c(C)c(C)c(=O)oc12 the results were BB579 growth dn -66, SDO1 yeast rescue 1.7, Yeast life ext 88*, sEH inhibitor 3, Measles CPE 7 and sEH act -1.
Screening CCC(C)(C)n1nnnc1CN1CCc2ccccc21 returned BB579 growth dn -12, SDO1 yeast rescue -0.11, Yeast life ext 10, sEH inhibitor 0, Measles CPE 73* and sEH act 2.
For C=CCn1c(C)cc(C(=O)COc2nncc3ccccc23)c1C the results were BB579 growth dn -43, SDO1 yeast rescue -0.26, Yeast life ext 4 and Measles CPE 46*.
Screening NC(=O)c1ncn([C@@H]2O[C@H](CO)[C@@H](O)[C@H]2O)c1O returned BB579 growth dn -33, SDO1 yeast rescue 1.4, Yeast life ext 0 and Measles CPE 13.
`O=C(CN1CCN(c2ccccc2)CC1)Nc1ccccc1Sc1ccccc1` gave BB579 growth dn -25, SDO1 yeast rescue 0.55, Yeast life ext 10 and Measles CPE 14.
Screening CCOc1cc(C)nc(N2CCCC(C(=O)NCc3ccccc3F)C2)n1 (stereo not drawn) returned BB579 growth dn -15, SDO1 yeast rescue 0.11, Yeast life ext -7, sEH inhibitor 62, Measles CPE 19 and sEH act -63.

Assay outcomes: PubChem, several laboratories
